# Only some compounds are listed: those with a hit (about 0.86% of all), similar ones and a draw of the others.
# PERK inhibitor – blocks human PERK kinase | Q9NZJ5 | CHO PERK-DD fusion, SEAP luminescence translation reporter | inhibition, % at 5.6 µM | actives 0.17% (n = 220,000) | AID 1416;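 active means inhibition above the mean inhibition of all tested compounds plus 3 SD, set separately per screening campaign, cut at about 2.9% in these data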;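 further: PERK kinase domain activated by AP20187 dimerizer at 100 nM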
# TNAP act hi DEA – increases human TNAP activity under high phosphate acceptor concentration | activation factor at 20 µM | AID 1136 | 200,000 tested, under 10 active | purified TNAP, CDP-star luminescence, 1 M DEA, 30 min; active compounds read high; 0 = EDTA background, 1 = DMSO-only activity;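 active means activation factor at least 2 at 20 µM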
#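 Test system – human TNAP · Doses – 20 µM single point · Incubation – 30 min, room temperature · Signal – luminescent substrate turnover signal · Read-out basis – activation factor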
# p97 ATPase inh – blocks human p97 ATPase activity | P55072 | recombinant p97 ATPase, Kinase-Glo ATP luminescence, 3 h | inhibition, % at 8 µM | actives 0.42% (n = 220,000) | AID 1481; in the data active means inhibition above about 15%
# DTT redox prof – compounds producing H2O2 with reducing agent – biochemical, NIH compound library profiling, artefact control for MLSCN library redox annotation, primary screen. DTT-dependent redox cycling H2O2, phenol red/HRP absorbance; 100% = 100 µM peroxide control, 0% = buffer. activation, % at 10 µM. actives 0.03% (n = 200,000);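 active means activation of at least 50% relative to the plate's high and low controls in the primary single-dose screen; inactive means activation below 50%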;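 further: compound incubated with DTT at 0.8 mM final as the reducing agent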
# TNAP inh hiacc – inhibitors of human TNAP at high phosphate acceptor concentration. P05186. purified TNAP, CDP-star luminescence, 1 M DEA. inhibition, % at 20 µM. actives 0.03% (n = 200,000). AID 1135;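 active means over 50% inhibition of tissue-nonspecific alkaline phosphatase at 20 µM in the single-dose screen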
# TNAP inh noacc – blocks human TNAP activity with no phosphate acceptor present; P05186; purified TNAP, CDP-star luminescence, 30 min; inhibition, % at 20 µM; actives 0.26% (n = 200,000); AID 1012;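 active means tissue-nonspecific alkaline phosphatase inhibition above about 50% at 20 µM in the single-dose screen, limit read from the data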
# p97 inh conf – human p97 ATPase inhibition, confirmation; recombinant p97 ATPase, Kinase-Glo ATP luminescence; inhibition, % at 8 µM; shares compounds with p97 ATPase inh; actives 44% (n = 760);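 active means percent inhibition of p97 ATPase above a set limit, the primary screen's mean plus 3 SD, cut at about 15% in these data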
# Numbers stand for hits; – = inactive; · = not tested or not shown.
SMILES,PERK inhibitor,TNAP act hi DEA,p97 ATPase inh,DTT redox prof,TNAP inh hiacc,TNAP inh noacc,p97 inh conf
CC(C)N(C(=O)Nc1ccc2nsnc2c1)C(C)C,–,–,42,–,–,–,17
CCC(C)c1ccc(C2C3=C(Nc4nc(N)[nH]c(=O)c42)c2ccccc2C3=O)cc1 (stereo not given),–,·,15,·,·,·,–
Clc1ccc(-c2ccc(SCc3ccccn3)nn2)cc1,–,–,–,–,–,–,·
Oc1ccccc1Nc1nc(NCc2ccccc2)c2ccccc2n1,–,–,26,–,–,–,31
Cc1nc2cc(-c3ccsc3-n3c(C)ccc3C)[nH]n2c(=O)c1Cl,–,–,30,–,–,–,–
Cn1cccc1/C=C1\SC(=Nc2cccc(O)c2)NC1=O,–,·,16,·,·,·,–
COc1ccc(N(C)C(=O)Nc2ccc3nsnc3c2)cc1,–,–,32,–,–,–,–
CC(=O)Nc1ccc(-c2cn3cc(C)ccc3n2)cc1,–,–,–,–,–,–,·
CCC(CC)c1nn2c(N)c(/C=C3\C(C)=Nc4ccccc43)c(=O)nc2s1,–,·,24,·,·,·,25
N=c1c(C(=O)NCc2ccccc2)cc2c(=O)n3ccccc3nc2n1Cc1ccco1,–,–,23,–,–,–,–
CC1=NN(C(=O)CCc2ccc3c(c2)OCO3)C(O)(C(F)(F)F)C1 (stereo not given),–,–,–,–,–,–,·
N#C/C(=C/c1ccc(Br)o1)C(N)=S,–,·,35,·,·,·,30
C[n+]1cccc2cccc([O-])c21,–,·,37,·,·,·,20
COc1ccc2c(c1)c(/C=N/Nc1nc3ccccc3[nH]1)c(C)n2C,–,·,33,·,·,·,–
COc1cc(/C=N/NC(=O)c2cc(-c3ccco3)nc3ccccc23)cc(OC)c1O,–,·,16,·,·,·,–
Cc1ccc(N=C2NC(=O)/C(=C/c3cccn3C)S2)c(C)c1,–,·,–,·,·,·,·
Cc1cc(C)c2nc(SCC(=O)NNC(=O)c3ccco3)c(C)cc2c1,–,–,15,–,–,–,16
O=C(C[n+]1cnn(CC(=O)c2ccc(Cl)cc2Cl)c1)c1ccc([N+](=O)[O-])cc1,–,–,17,–,–,–,–
CSCCC(NS(=O)(=O)c1ccc(Cl)cc1)C(=O)OCC(=O)NC12CC3CC(CC(C3)C1)C2 (stereo not given),–,–,22,–,–,–,–
O=C(O)CSc1nc2ccccc2c(=O)[nH]1,–,–,–,–,–,–,·
c1ccc(-n2ncc3c2ncn2nnnc32)cc1,–,–,–,–,–,–,·
Cc1cc(=O)n2[nH]c(-c3ccsc3-n3c(C)ccc3C)cc2n1,–,·,23,·,·,·,–
O=C(O)c1sc2cc(C(F)(F)F)cnc2c1-c1ccccc1,–,–,–,–,–,–,·
COc1ccc(C2CC(c3ccccc3)Nc3nc(NS(C)(=O)=O)nn32)cc1 (stereo not given),–,·,–,·,·,·,·
O=C(NCCCN1CCc2ccccc2C1)Nc1ccc(Cl)cc1,–,–,–,–,–,–,·
SMILES,PERK inhibitor,TNAP act hi DEA,p97 ATPase inh,DTT redox prof,TNAP inh hiacc,TNAP inh noacc,p97 inh conf
CCCc1cc(=O)[nH]c(SCC(=O)Nc2ccc3c(c2)CCC3)n1,–,–,15,–,–,–,–
Cn1cccc1/C=C1\SC(=Nc2ccc(O)cc2)NC1=O,–,·,16,·,·,·,23
COC(=O)c1c(-c2ccccc2)csc1N1C(=O)Nc2ccccc2N1O,–,–,15,–,–,–,23
CCOC(=O)c1c(-c2ccccc2)csc1N1C(=O)Nc2ccccc2N1O,–,–,18,–,–,–,21
O=C(N/N=C/c1c[nH]c2ccccc12)c1cc(-c2ccc3ccccc3c2)n[nH]1,–,–,–,–,–,–,·
Cc1ccc(C(=O)O/N=C\c2ccc(N3CCOCC3)c([N+](=O)[O-])c2)cc1,–,–,–,–,–,–,·
N/C(=N\NC(=O)c1cccc(F)c1)c1cc2ccccc2oc1=O,–,·,16,·,·,·,–
COc1ccc2[nH]cc(C(=O)CCl)c2c1,–,·,42,·,·,·,46
FC(F)(F)c1cccc(-c2nc3nc(Cl)c(Cl)nc3[nH]2)c1,–,·,–,·,·,·,·
COc1ccc(NC(=S)Nc2ccc3nsnc3c2)cc1,–,–,38,–,–,–,19
CCN1C(=O)c2ccc(-c3nc4ccccc4c(=O)o3)cc2C1=O,–,–,24,–,–,–,–
CC1CC(CC(C)C(=O)NC(=S)Nc2ccc(S(N)(=O)=O)cc2)C(=O)O1 (stereo not given),–,–,–,–,–,–,·
COC(=O)C(CCSC)NS(=O)(=O)c1ccc(Cl)cc1 (stereo not given),–,–,–,–,–,–,·
N#C/C(=C/c1ccc(Br)o1)C(N)=O,–,–,–,–,–,–,·
O=C(Nc1nc(-c2ccccc2)c(-c2ccccc2)o1)c1ccc(F)cc1,–,–,–,–,–,–,·
O=C(COc1c(Cl)cc(Cl)cc1Cl)c1ccc(Cl)cc1,–,–,–,–,–,–,·
COc1ccc(NC(=O)c2ccccc2-c2ccccc2)c(C)c1,–,–,–,–,–,–,·
S=C(Nc1ccc2nsnc2c1)NC1CCCCC1,–,–,15,–,–,–,–
CCOC(=O)c1c(CC(C)C)csc1NC(=O)c1ccccc1C(=O)O,–,·,18,·,·,·,22
O=C(Nc1ccc(Cl)cc1)C1CC2CCCC(C1)C2=O (stereo not given),–,–,–,–,–,–,·
CC(=O)C1=C(C)OC(N)=C(C#N)C1c1ccco1 (stereo not given),–,–,–,–,–,–,·
O=C1NN(c2cccc(Br)c2)C(=O)/C1=C/c1cccs1,–,·,17,·,·,·,23
O=C1NN(c2ccccc2)C(=O)/C1=C/c1cccs1,–,–,–,–,–,–,·
O=S(=O)(c1cccc(-c2n[nH]c(=S)n2C2CCCC2)c1)N1CCOCC1,–,–,–,–,–,–,·
Cc1nc(C(=O)N2CCc3c([nH]c4ccccc34)C2c2cc(F)ccc2F)cs1 (stereo not given),–,–,–,–,–,–,·
SMILES,PERK inhibitor,TNAP act hi DEA,p97 ATPase inh,DTT redox prof,TNAP inh hiacc,TNAP inh noacc,p97 inh conf
COc1ccccc1NC(=O)CSc1nnc(COc2ccccc2OC)n1C,–,–,–,–,–,–,·
CC1CCCCC1NCC#CCOc1ccc(Cl)cc1 (stereo not given),–,–,–,–,–,–,·
O=C(Cn1c(-c2ccccc2)noc1=O)Nc1ccc(N2CCCCCC2)cc1,–,–,16,–,–,–,–
CC(C)Cc1nn2c(N)c(/C=C3\C=Nc4ccccc43)c(=O)nc2s1,–,–,16,–,–,83,–
O=c1c(OC2OC(CO)C(O)C(O)C2O)c(-c2ccc(O)c(O)c2)oc2cc(O)cc(O)c12 (stereo not given),–,–,–,–,–,–,·
O=C1NN(c2ccc(Cl)cc2)C(=O)/C1=C\c1ccc(-c2cccc(C(=O)O)c2)o1,–,–,–,–,–,–,·
Cc1ccccc1NC(=O)C(Cl)=C(Cl)Cl,–,–,27,–,–,–,36

# Assay outcomes as filed in PubChem.
